# Reference: PMC3539145 (Scientific Reports, 2013)
# Tests used:
# [1] = system: HEK 293 cells; assay: Cell viability of native HEK 293 cells; format: cell-based, human
# How it was run: (§1)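 Native HEK 293 cells and HEK 293 cells transfected with V5/His-tagged rat AC (pEF6 vector) and selected with G418 (0.3 mg/mL) are exposed to graded test-compound concentrations added in DMSO (final 0.1%). Cells are harvested, spun at 800xg for 10 min and resuspended in PBS. They are mixed 1:1 with 0.4% Trypan blue for 1 min, and viable cells are counted on a hemocytometer. Mean ± s.e.m., n = 4.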
# [2] = system: AC; conditions: read-out: AC IC50; in vitro, in keratinocytes; cited from earlier work
# [3] = target: human thymidylate synthase (h-TS) (Homo sapiens, UniProt P04818); assay: Human thymidylate synthase activity; format: biochemical
# [4] = system: mouse tissues (lungs and cerebral cortex); assay: Ceramide levels in mouse tissues after i.p. injection; format: in vivo; conditions: mice, 10 or 30 mg-kg^−1 i.p., lungs and brain cortex, 2 h
# How it was run: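 Male Swiss Webster mice (20–35 g) receive test compound i.p. (10 or 30 mg-kg−1; 1 ml-kg−1) in 15% PEG, 15% Tween-80 and 70% saline, or vehicle alone. They are killed by cervical dislocation 2 h later. Lungs and cerebral cortex are snap-frozen in liquid nitrogen, stored at −80°C, and ceramide is measured by LC/MS. Mean ± s.e.m., n = 6.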
# [5] = system: AC-overexpressing HEK 293 cells; assay: Cell viability of AC-overexpressing HEK 293 cells; format: cell-based, human
# How it was run: as §1
# [6] = target: T1, AC (Homo sapiens, UniProt Q13510); assay: AC activity in lysates of treated intact SW403 cells; format: cell-based
# T1 sequence (Q13510 22-395): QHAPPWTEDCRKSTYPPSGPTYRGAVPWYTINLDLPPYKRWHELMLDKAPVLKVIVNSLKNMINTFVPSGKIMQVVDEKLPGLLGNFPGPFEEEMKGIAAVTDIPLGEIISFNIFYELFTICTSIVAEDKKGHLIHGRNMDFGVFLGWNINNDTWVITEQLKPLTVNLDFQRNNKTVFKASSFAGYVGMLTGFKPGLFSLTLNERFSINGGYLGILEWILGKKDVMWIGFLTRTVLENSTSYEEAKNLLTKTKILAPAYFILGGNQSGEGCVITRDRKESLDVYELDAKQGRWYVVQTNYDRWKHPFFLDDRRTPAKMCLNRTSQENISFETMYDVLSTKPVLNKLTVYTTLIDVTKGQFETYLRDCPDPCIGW
# How it was run: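 Intact cells were exposed to test compound at 0.3–10 µM, with AC activity read 3 h later in cell lysates. A time course used 3 µM over various intervals. Vehicle was 0.1% DMSO in DMEM. SW403 cells were grown in DMEM with 10% FBS at 37°C, 5% CO2. Data are mean ± s.e.m., n = 3–6, each assay in duplicate.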
# [7] = target: T1, AC; assay: AC activity in lysates of treated intact LNCaP cells; format: cell-based; conditions: 0.3–10 µM for 3 h; 3 µM for various time intervals
# [8] = target: T2, AC (Mus musculus, UniProt Q9WV54); assay: AC activity measured ex vivo in mouse tissues after i.p. injection; set-up: species or system mice; conditions: for AC activity in mouse lungs and brain cortex: 10 or 30 mg-kg^−1 i.p., ex vivo 2 h after injection
# T2 sequence (Q9WV54 19-394): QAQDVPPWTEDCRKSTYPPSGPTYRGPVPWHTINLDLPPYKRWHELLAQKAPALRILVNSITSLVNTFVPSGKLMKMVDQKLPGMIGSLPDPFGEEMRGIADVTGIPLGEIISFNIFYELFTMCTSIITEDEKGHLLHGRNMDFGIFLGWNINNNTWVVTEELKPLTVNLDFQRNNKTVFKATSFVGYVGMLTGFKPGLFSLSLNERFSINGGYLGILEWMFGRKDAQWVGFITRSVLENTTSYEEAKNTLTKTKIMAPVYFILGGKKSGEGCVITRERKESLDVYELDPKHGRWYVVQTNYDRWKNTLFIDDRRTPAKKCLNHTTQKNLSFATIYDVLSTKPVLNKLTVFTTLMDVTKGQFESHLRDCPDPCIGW
# How it was run: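 Male Swiss Webster mice (20–35 g) received test compound at 10 or 30 mg-kg−1 i.p. (1 ml-kg−1) in 15% polyethylene glycol/15% Tween-80/70% saline. Mice were killed by cervical dislocation 2 h after dosing. Lungs and brain cortex were frozen in liquid nitrogen and stored at −80°C. AC activity was measured ex vivo. Data are mean ± s.e.m., n = 6.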
# [9] = system: SW403 cells; assay: SW403 cell viability; format: cell-based, human; conditions: for interaction with taxol on SW403 cell viability / interaction with 5-FU on SW403 cell viability: isobolographic analyses; for interaction with 5-FU on SW403 cell viability: 5-FU 0.3 µM; for change in SW403 cell viability: single treatment, 3 μM, 3 h
# How it was run: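 SW403 cells (2×10^5) are seeded the day before and treated in serum-free DMEM with test compound (0.1–100 µM) plus a partner drug (for 5-FU, 0.3 µM). Additions are repeated every 24 h over 72 h. Viability is read by Trypan blue exclusion on a hemocytometer. Interaction is assessed isobolographically, comparing experimental EC50 with the theoretical EC50 from the isobole equation.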
# [10] = system: SW403 cells; assay: Ceramide levels in SW403 cells; format: cell-based, human; conditions: 3 μM, 3 h
# How it was run: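 SW403 human colon adenocarcinoma cells are grown in DMEM with 10% FBS at 37°C and 5% CO2. They are treated with test compound at 3 µM, or with vehicle (0.1% DMSO in DMEM), for 3 h. Ceramide species, including d18:1/14:0, 16:0 and 18:0, are identified and quantified by LC/MS. Values are compared with vehicle by one-way ANOVA with Tukey's test.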
# [11] = Homo sapiens, HEK293, 24 h, read-out: EC50 (cell death / cell viability)
# Chain of human thymidylate synthase (h-TS) (P04818 whole entry): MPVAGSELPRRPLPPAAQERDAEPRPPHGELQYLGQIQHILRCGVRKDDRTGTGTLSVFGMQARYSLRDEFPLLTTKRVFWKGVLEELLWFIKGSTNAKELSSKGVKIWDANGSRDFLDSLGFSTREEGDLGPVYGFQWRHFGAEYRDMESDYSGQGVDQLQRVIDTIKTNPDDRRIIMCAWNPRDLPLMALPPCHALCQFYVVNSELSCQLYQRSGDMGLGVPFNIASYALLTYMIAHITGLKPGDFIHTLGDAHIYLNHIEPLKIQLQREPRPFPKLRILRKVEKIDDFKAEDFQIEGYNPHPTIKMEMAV
smiles,measurement,setting,value
"CCCC[C@@H](C)[C@@H](OC(=O)C[C@@H](CC(=O)O)C(=O)O)[C@H](C[C@@H](C)C[C@H](O)CCCC[C@@H](O)C[C@H](O)[C@H](C)N)OC(=O)C[C@@H](CC(=O)O)C(=O)O [FB1, fumonisin B1]",effect of FB1 on carmofur induced cell death,"[1]; HEK 293 cells, combination of carmofur plus FB1, Trypan blue",does not decrease carmofur induced cell death
"CCCCCCCCCCCCCC(=O)N[C@H](CO)[C@H](O)c1ccc([N+](=O)[O-])cc1 [Compound B13, (1R, 2R)-2-(N-tetradecanoylamino)-1-(4-nitrophenyl)-1,3-propanediol]",IC50,[2],~10 µM
"CCCCCCNC(=O)n1cc(F)c(=O)[nH]c1=O [Carmofur, 1-hexylcarbamoyl-5-fluorouracil]",IC50,[3],1210 ± 190 µM
same,tissue ceramide content,[4],increases in tissue ceramide content
same,EC50 in AC-overexpressing cells relative to native cells,"[5]; HEK 293-AC vs native HEK 293, 24 h",50 fold
same,EC50,[5]; [11],66 µM
same,AC activity in SW403 cells,"[6]; 0.3–10 µM for 3 h, 3 µM for various time intervals",concentration- and time-dependent reduction
same,EC50,[1]; [11],1.4 µM
same,AC activity in LNCaP cells,[7],inhibits AC
same,AC activity in mouse lungs and brain cortex,[8]; mice,dose-dependent inhibition
"CCCCCCNC(=O)n1cc(C(F)(F)F)c(=O)[nH]c1=O [ARN398, 5-trifluoromethyl-N-hexyl-2,4-dioxo-pyrimidine-1-carboxamide]",IC50,[3],1340 ± 268 µM
same,interaction with taxol on SW403 cell viability,[9],Super-additive effects
same,interaction with 5-FU on SW403 cell viability,[9],acted synergistically
same,change in SW403 cell viability,[9],did not result in any statistically detectable change
same,ceramide levels in SW403 cells,[10],increased ceramide levels
"CCCCCCNC(=O)n1cc(C)c(=O)[nH]c1=O [ARN081, N-hexyl-5-methyl-2,4-dioxo-pyrimidine-1-carboxamide]",IC50,[3],762 ± 123 µM
"CCCCCCNC(=O)n1cc(Cl)c(=O)[nH]c1=O [ARN082, 5-chloro-N-hexyl-2,4-dioxo-pyrimidine-1-carboxamide]",IC50,[3],496 ± 82 µM
"O=c1[nH]cc(F)c(=O)[nH]1 [Compound 5-FU, 5-fluorouracil, reference compound]",AC activity in SW403 cells,"[6]; 3 μM, 3 h",did not cause any detectable changes
same,AC activity in mouse tissue,"[8]; mice, 30 mg-kg^−1 i.p., 2 h, lungs (Figure 3A)",no statistically detectable effect
same,ceramide levels in SW403 cells,[10],did not cause any detectable changes
"CCCCCCNC(=O)n1ccc(=O)[nH]c1=O [ARN080, N-hexyl-2,4-dioxo-pyrimidine-1-carboxamide]",IC50,[3],196 ± 27 µM
same,interaction with taxol on SW403 cell viability,[9],Super-additive effects
same,interaction with 5-FU on SW403 cell viability,[9],acted synergistically
same,change in SW403 cell viability,[9],did not result in any statistically detectable change
same,AC activity in mouse lungs and brain cortex,[8]; mice,substantially reduced
same,ED50,"[8]; mouse, ip, 2 h, read-out: median inhibitory dose, ID50 (AC activity in vivo)",~10 mg/kg
same,ceramide levels in SW403 cells,[10],increased ceramide levels
